Holding throughout (type): protein-complex assay
Experiment [1] concerns the target T1, GABA-A receptor; alpha-6/beta-3/gamma-2 (Homo sapiens, UniProt P18507+P28472+Q16445). Nature of the experiment: Binding affinity against Gamma-aminobutyric acid A receptor alpha-6-beta-3-gamma-2. In outline: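 Cells scraped into PBS, spun at 3000g, resuspended in 10 mM KH₂PO₄/100 mM KCl pH 7.4. Nonspecific binding with 10⁻⁵ M diazepam; 1 h to equilibrium at 4 °C; filtration, ice-cold buffer wash, scintillation counting.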

Experiment [2] addresses T2, GABA-A receptor; alpha-2/beta-3/gamma-2 (Homo sapiens, UniProt P18507+P28472+P47869).
T2 sequence (P18507 whole entry): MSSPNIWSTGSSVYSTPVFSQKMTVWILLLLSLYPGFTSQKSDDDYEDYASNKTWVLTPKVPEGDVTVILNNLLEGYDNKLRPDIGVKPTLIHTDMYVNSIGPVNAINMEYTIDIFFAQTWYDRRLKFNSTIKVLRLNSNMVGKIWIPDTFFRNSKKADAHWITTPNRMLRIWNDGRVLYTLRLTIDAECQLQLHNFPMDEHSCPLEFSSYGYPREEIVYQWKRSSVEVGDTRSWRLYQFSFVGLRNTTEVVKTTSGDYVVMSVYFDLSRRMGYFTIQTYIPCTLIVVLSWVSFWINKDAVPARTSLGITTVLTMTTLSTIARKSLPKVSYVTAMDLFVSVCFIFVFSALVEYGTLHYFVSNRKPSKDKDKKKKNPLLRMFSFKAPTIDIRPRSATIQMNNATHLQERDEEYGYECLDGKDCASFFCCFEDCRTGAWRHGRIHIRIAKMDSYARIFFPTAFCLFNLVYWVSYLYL
T2 sequence (P28472 whole entry): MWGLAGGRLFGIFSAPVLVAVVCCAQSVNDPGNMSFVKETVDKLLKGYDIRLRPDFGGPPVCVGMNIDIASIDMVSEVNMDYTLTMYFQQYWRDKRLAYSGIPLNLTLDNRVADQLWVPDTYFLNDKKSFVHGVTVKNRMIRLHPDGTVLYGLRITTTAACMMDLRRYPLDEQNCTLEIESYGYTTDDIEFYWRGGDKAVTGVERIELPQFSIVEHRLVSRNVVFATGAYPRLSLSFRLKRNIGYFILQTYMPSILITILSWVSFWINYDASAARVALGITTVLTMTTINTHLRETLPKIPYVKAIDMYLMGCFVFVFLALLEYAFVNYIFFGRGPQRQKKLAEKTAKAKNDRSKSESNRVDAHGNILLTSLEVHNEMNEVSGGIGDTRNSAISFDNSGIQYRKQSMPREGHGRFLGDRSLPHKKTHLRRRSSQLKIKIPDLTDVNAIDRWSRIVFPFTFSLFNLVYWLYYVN
T2 sequence (P47869 whole entry): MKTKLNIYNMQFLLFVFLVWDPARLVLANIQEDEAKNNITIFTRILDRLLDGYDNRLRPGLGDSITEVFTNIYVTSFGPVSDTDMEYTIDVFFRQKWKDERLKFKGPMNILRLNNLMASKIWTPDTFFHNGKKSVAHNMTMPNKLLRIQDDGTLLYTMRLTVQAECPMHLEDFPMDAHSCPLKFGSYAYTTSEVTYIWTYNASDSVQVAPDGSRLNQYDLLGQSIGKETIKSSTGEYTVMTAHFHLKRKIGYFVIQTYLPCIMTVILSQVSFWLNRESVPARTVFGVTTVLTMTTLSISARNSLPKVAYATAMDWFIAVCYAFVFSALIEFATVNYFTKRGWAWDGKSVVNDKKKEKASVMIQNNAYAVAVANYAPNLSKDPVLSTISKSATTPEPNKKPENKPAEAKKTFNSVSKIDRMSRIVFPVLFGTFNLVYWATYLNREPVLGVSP
In words: Binding affinity for alpha-2-beta-3-gamma-2 GABA-A benzodiazepine receptor subunits.

For experiment [3], the target named is T3, GABA-A receptor; alpha-3/beta-3/gamma-2 (Homo sapiens, UniProt P18507+P28472+P34903).
T3 sequence (P18507 whole entry): T2 sequence (P18507 whole entry)
T3 sequence (P28472 whole entry): T2 sequence (P28472 whole entry)
T3 sequence (P34903 whole entry): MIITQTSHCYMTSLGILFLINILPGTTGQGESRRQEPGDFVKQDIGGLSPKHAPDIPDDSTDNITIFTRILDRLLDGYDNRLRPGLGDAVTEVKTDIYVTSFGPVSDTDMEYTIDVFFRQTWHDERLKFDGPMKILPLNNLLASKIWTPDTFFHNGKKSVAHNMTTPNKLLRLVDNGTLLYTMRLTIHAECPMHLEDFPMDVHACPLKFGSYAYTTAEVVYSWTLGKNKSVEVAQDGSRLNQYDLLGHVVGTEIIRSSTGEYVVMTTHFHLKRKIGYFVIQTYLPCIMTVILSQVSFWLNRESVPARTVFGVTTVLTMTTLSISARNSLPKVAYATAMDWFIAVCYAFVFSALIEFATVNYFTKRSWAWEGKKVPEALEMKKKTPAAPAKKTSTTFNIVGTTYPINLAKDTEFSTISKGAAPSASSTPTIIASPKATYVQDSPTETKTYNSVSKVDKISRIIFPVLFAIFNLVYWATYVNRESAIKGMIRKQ
In words: Binding affinity against alpha-3-beta-3-gamma-2 GABAA/BzR receptor subtype.

The target in experiment [4] is T1, GABA-A receptor; alpha-6/beta-3/gamma-2. Nature of the experiment: Inhibition of Gamma-aminobutyric acid A receptor alpha-6-beta-3-gamma-2 at 1 uM. In outline:
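Competition binding on Ltk⁻ cells expressing human α6β3γ2, radioligand [³H]Ro 15-4513. Cells scraped into PBS, spun at 3000g, resuspended in 10 mM KH₂PO₄/100 mM KCl pH 7.4. Nonspecific binding with 10⁻⁵ M diazepam; 1 h to equilibrium at 4 °C; filtration, ice-cold buffer wash, scintillation counting.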

The target of experiment [5] is T4, GABA-A receptor; alpha-5/beta-3/gamma-2 (Homo sapiens, UniProt P18507+P28472+P31644).
T4 sequence (P18507 whole entry): T2 sequence (P18507 whole entry)
T4 sequence (P28472 whole entry): T2 sequence (P28472 whole entry)
T4 sequence (P31644 whole entry): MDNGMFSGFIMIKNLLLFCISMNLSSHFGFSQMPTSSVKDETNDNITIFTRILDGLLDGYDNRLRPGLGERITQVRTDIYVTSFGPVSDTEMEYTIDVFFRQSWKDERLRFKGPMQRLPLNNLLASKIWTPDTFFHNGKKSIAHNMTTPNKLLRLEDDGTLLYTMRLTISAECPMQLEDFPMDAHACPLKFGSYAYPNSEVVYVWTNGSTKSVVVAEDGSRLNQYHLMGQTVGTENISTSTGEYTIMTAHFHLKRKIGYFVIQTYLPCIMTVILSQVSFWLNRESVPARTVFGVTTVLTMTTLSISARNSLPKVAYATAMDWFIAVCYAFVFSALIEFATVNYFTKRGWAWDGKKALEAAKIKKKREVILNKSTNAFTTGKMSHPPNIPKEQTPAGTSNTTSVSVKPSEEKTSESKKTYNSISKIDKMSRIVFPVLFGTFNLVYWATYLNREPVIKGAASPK
In words: Binding affinity for Gamma-aminobutyric acid A receptor alpha-5-beta-3-gamma-2.

The target in experiment [6] is GABA-A receptor; alpha-1/beta-3/gamma-2 (Homo sapiens) (UniProt P14867+P18507+P28472). Nature of the experiment: Inhibition of GABA-A benzodiazepine receptor alpha-1-beta-3-gamma-2 subunits at 1 uM.
Experiment [7] addresses GABA-A receptor; alpha-2/beta-3/gamma-2 (Homo sapiens) (UniProt P18507+P28472+P47869). In words: Inhibition of GABA-A benzodiazepine receptor alpha-2-beta-3-gamma-2 subunits at 1 uM.
For experiment [8], the target named is GABA-A receptor; alpha-3/beta-3/gamma-2 (Homo sapiens) (UniProt P18507+P28472+P34903). In words: Inhibition of GABA-A benzodiazepine receptor alpha-3-beta-3-gamma-2 subunits at 1 uM.

T1 sequence (Q16445 whole entry, one chain of several): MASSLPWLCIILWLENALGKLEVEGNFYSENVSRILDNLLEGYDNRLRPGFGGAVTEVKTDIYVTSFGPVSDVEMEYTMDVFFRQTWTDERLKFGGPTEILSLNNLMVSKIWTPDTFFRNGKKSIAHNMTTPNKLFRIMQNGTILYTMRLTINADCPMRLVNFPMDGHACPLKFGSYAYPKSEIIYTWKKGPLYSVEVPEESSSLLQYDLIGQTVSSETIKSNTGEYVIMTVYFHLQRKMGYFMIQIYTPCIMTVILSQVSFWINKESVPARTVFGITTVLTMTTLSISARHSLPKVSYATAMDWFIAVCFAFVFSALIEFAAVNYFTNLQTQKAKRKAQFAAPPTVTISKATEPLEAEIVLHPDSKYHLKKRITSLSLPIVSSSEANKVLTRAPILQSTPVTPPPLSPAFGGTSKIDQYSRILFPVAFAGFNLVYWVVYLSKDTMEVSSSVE

On to `CCOC(=O)c1ncn2c1CN(C)C(=O)c1cc(Br)ccc1-2`, for which the Ki in experiment [1] came to 22 nM; in experiment [2], 27 nM; in experiment [3], 13 nM.
With `C#Cc1ccc2c(c1)C(=O)N1CCC[C@H]1c1c(-c3nc(-c4ccccc4)no3)ncn1-2`, the inhibition worked out at 4% in experiment [4], 33% in experiment [6], 26% in experiment [7] and 19% in experiment [8]. The molecule further gave a Ki in experiment [5] of 455 nM.

A word on the Ki: it is a dissociation constant, usually derived from enzyme kinetics or from competition with a known ligand. The low end stands for higher affinity, the high end for lower affinity. Usually inhibition stands for the percentage by which the read-out fell short of the control. A high value points to strong suppression.

The values above are taken from ChEMBL document CHEMBL1131143, “Predictive models for GABAA/benzodiazepine receptor subtypes: studies of quantitative structure-activity relationships for imidazobenzodiazepines at five recombinant GABAA/benzodiazepine receptor subtypes [alphaxbeta3gamma2 (x = 1-3, 5, and 6)] via comparative molecular field analysis” (J Med Chem, 1998).
